From article PMC6388690 (Journal of medicinal chemistry, 2018)
Where a name gives a salt, the structure may show the parent alone.

How the values were obtained:
[1] = Reactivity with GSH monitored by 1H NMR; conditions: 37°C, 1.5–2 equiv GSH, pH 7.4, compared to oridonin
[2] = microsomes
[3] = tested on: MCF-7 and MDA-MB-231 cells; experiment: MTT growth inhibition screen in two breast cancer cell lines; type: cell-based, human; conditions: MCF-7 and MDA-MB-231, MTT
Method in brief: (§1)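 MTT proliferation assay: cells seeded at 1 × 10^4 per well and treated with DMSO or test compound at 0.1, 0.33, 1.0, 3.3 and 10 μM for 72 h. MTT reagent added, then OD 560 nm read after 1 h at 37°C. Quadruplicate wells per concentration.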

MCF-10A cells = experiment: Growth inhibition on normal mammary epithelial cells; type: cell-based, human; conditions: 48 h
Method in brief: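 Normal mammary epithelial MCF-10A cells treated for 48 h with varying concentrations of test compound or the parent natural product. Mean ± SD of three independent experiments. Student t-test against the parent natural product at the same concentration.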

MDA-MB-468 cells [4] = experiment: Colony-formation assay; type: cell-based, human; conditions: MDA-MB-468, low micromolar concentrations, 2 weeks
Bcl-2 to Bax ratio = experiment: Western-blot analysis of apoptosis biomarkers; type: cell-based, human; conditions: MDA-MB-231, 48 h
Method in brief: (§2)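 MDA-MB-231 cells given DMSO or test compound at several concentrations for 48 h, then lysed. Protein measured by Bradford (BSA standard); 40 μg resolved by SDS-PAGE and transferred to NC membrane. Blocked in 5% nonfat milk, then primaries overnight: Bcl-2 1:200, cleaved PARP 1:500, NF-κB 1:1000, Bax 1:1000, β-actin 1:2000. Secondary antibody applied; bands detected by ECL.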

NF-κB (p65) = experiment: Western-blot analysis of apoptosis biomarkers; type: cell-based, human; conditions: MDA-MB-231, 48 h, dose-dependent
Method in brief: as §2

cleaved PARP = experiment: Western-blot analysis of apoptosis biomarkers; type: cell-based, human; conditions: MDA-MB-231, 48 h, dose-dependent
Method in brief: as §2

SK-BR3 cells [5] = experiment: MTT cell proliferation assay; type: cell-based, human
Method in brief: as §1

MDA-MB-231 cells [6] = experiment: Cellular apoptosis assay; type: cell-based, human; conditions: 48 h
Method in brief: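 MDA-MB-231 cells, 2.5 × 10^5 per well, exposed to DMSO vehicle or test compound (1, 5, 10, 15 or 20 μM) for 48 h. Adherent and floating cells pooled and washed in PBS, then resuspended in PBS with 1% BSA plus Annexin V and dead-cell reagent for 20 min at room temperature. Read immediately on a cell analyzer; mean ± SD, ≥3 independent experiments.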

MCF-7 cells [7] = experiment: MTT cell proliferation assay; type: cell-based, human
Method in brief: as §1

MCF-7 cells [8] = experiment: Colony-formation assay; type: cell-based, human; conditions: MCF-7, low micromolar concentrations, 2 weeks
SK-BR3 cells [9] = experiment: Colony-formation assay; type: cell-based, human; conditions: SK-BR3, low micromolar concentrations, 2 weeks
MDA-MB-231 cells [10] = experiment: Colony-formation assay; type: cell-based, human; conditions: MDA-MB-231, low micromolar concentrations, 2 weeks
[11] = tested on: MDA-MB-231 xenograft tumors; experiment: MDA-MB-231 orthotopic xenograft tumor growth in nude mice; type: in vivo; conditions: intraperitoneal; for inhibitory effect on tumor growth compared to vehicle: daily
Method in brief: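 Female nude mice aged 6–8 weeks, kept in a barrier unit on a 12 h light–dark cycle. Freshly harvested MDA-MB-231 cells (1.0 × 106 in 100 μL PBS) injected into the no. 3 mammary fat pad, then mice randomized into 4 groups. Once tumours reached 80–100 mm3, daily ip test compound (10 or 15 mg/kg), parent natural product or vehicle, all dissolved in DMSO. Tumour volume (V = 0.5 × L × W2) and body weight measured daily; mean ± SEM.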

MDA-MB-468 cells [12] = experiment: MTT cell proliferation assay; type: cell-based, human
Method in brief: as §1

MDA-MB-231 cells [13] = experiment: MTT cell proliferation assay; type: cell-based, human
Method in brief: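 MDA-MB-231 cells seeded at 1 × 10^4 per well, then exposed to DMSO vehicle or test compound at 0.1, 0.33, 1.0, 3.3 and 10 μM for 72 h. Proliferation read by MTT reagent, with OD at 560 nm after 1 h at 37°C. Quadruplicate wells per concentration. Mean ± SD of at least three independent experiments; one-way ANOVA across groups.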

[14] = 2 equiv of GSH at pH 7.4; cited from earlier work
[15] = relatively long time (hours); cited from earlier work
t(8;21) leukemia = conditions: 7.5 and 15 mg/kg; cited from earlier work

In the case of `C=C1C(=O)[C@]23[C@H](OC(=O)[C@H](C)N)[C@H]1CC[C@H]2[C@@]12CO[C@@]3(O)[C@@H](O)[C@@H]1C(C)(C)CC[C@@H]2O.O=C(O)C(F)(F)F` [Compound 14], the “Reactivity / stability of covalent warhead toward GSH (in words)” value [1] is reported as “may enhance the enone’s reactivity”.

In the case of `C=C1C(=O)[C@@]23[C@@H]4OC(C)(C)O[C@@]25OC[C@@]2([C@H]([C@@H]5O)C(C)(C)CC[C@@H]2O)[C@@H]3CC[C@@H]14` [Compound 20], the “Reactivity / stability of covalent warhead toward GSH (in words)” value [1] is reported as “slightly weakens the reactivity of the enone”.

For `CC1(C)O[C@@H]2[C@H]3CC[C@H]4[C@@]56CO[C@@](O1)([C@@H](O)[C@@H]5C(C)(C)CC[C@@H]6O)[C@@]24C(=O)C31CN1` (stereo partly drawn) [Compound 25, (2R,3′S,3a′R,3a1′R,6a′R,7′S,11′S,11a′S)-7′,11′-Dihydroxy-5′,5′,8′,8′-tetramethyldecahydro-2′H-spiro[aziridine-2,15′-[6a,11a]-(epoxymethano)[3,3a1]ethanophenanthro[1,10-de][1,3]dioxin]-14’-one], the “microsomal stability compared to oridonin” value [2] was “higher microsomal and plasma stability”.

In the case of `C=CCNc1nc2c(s1)CC(C)(C)[C@H]1[C@H](O)[C@]3(O)OC[C@@]21[C@@H]1CC[C@@H]2[C@@H](O)[C@@]13C(=O)C21CN1C(=O)OCC1c2ccccc2-c2ccccc21` (stereo partly drawn) [Compound 42], the “antiproliferative activity (in words)” value [3] is reported as “moderate activities”.

With `C=CCNc1nc2c(s1)CC(C)(C)[C@H]1[C@H](O)[C@]3(O)OC[C@@]21[C@@H]1CC[C@@H]2[C@@H](O)[C@@]13C(=O)C21CN1` (stereo partly drawn) [Compound 43] the “antiproliferative activity (in words)” value [3] was “moderate activities”.

In the case of `C=CC(=O)N1CC12C(=O)[C@@]13[C@@H]4OC(C)(C)O[C@@]15OC[C@@]1([C@H]([C@@H]5O)C(C)(C)CC[C@@H]1O)[C@@H]3CC[C@H]42` (stereo partly drawn) [Compound 44], the “growth-inhibitory activity against MCF-10A in comparison to oridonin” value (MCF-10A cells; 0–10 μM) is reported as “comparable”, the “growth-inhibitory activity against MCF-10A in comparison to oridonin” value (MCF-10A cells; 15~100 μM) is reported as “significantly lower” and the “inhibition of colony formation” value (MDA-MB-468 cells [4]) is reported as “significantly inhibit the colony formation”. For the same compound, the “ratio of Bcl-2 to Bax” value (Bcl-2 to Bax ratio) was “reduced”, the “NF-κB (p65) protein expression” value (NF-κB (p65)) was “down-regulation” and the “cleaved PARP expression” value (cleaved PARP) was “up-regulation”. The “suppression of proliferation (dose-dependent)” value (“suppression of proliferation” for short) (SK-BR3 cells [5]) was “suppressed the proliferation”, the “apoptotic cells (early and late apoptosis together)” value (“apoptotic cells” for short) (MDA-MB-231 cells [6]; 10 μM) was 18.2% and the “apoptotic cells” value (MDA-MB-231 cells [6]; 15 μM) was 26.8%. For the same compound, the “apoptotic cells” value (MDA-MB-231 cells [6]; 20 μM) was 47.6%, the “suppression of proliferation” value (MCF-7 cells [7]) was “suppressed the proliferation” and the “inhibition of colony formation” value (MCF-7 cells [8]) was “significantly inhibit the colony formation”. For the same compound, the “inhibition of colony formation” value (SK-BR3 cells [9]) was “significantly inhibit the colony formation”, the “inhibition of colony formation” value (MDA-MB-231 cells [10]) was “significantly inhibit the colony formation” and the “antitumor efficacy, 44 versus oridonin” value ([11]; 10 mg/kg) was “comparable efficacy”. The “inhibitory effect on tumor growth compared to vehicle” value ([11]; 10 mg/kg) was “significant inhibitory effect”, the “inhibitory effect on tumor growth compared to vehicle” value ([11]; 15 mg/kg) was “significant inhibitory effect” and the “inhibitory effect on tumor growth compared to the oridonin group” value ([11]; 15 mg/kg, one-way ANOVA p = 0.0023) was “better inhibitory effect”. For the same compound, the “suppression of proliferation” value (MDA-MB-468 cells [12]) was “suppressed the proliferation” and the “suppression of proliferation” value (MDA-MB-231 cells [13]) was “suppressed the proliferation”.

For `CCC(=O)N1CC12C(=O)[C@@]13[C@@H]4OC(C)(C)O[C@@]15OC[C@@]1([C@H]([C@@H]5O)C(C)(C)CC[C@@H]1O)[C@@H]3CC[C@H]42` (stereo partly drawn) [Compound 45], the “antiproliferative activity (in words)” value [3] was “complete loss of activity”.

For `COC(=O)/C=C/C(=O)OC` [dimethyl fumarate], the “half-life with GSH” value [14] is listed as 50 to 60 min.

For `C=C1C(=O)[C@]23[C@H](O)[C@H]1CC[C@H]2[C@@]12CO[C@]3(O)[C@@H](O)[C@@H]1C(C)(C)CC[C@@H]2O` [oridonin], the “stability in strong acidic or basic media” value [15] is listed as “not stable”, the “inhibition of tumor growth” value (t(8;21) leukemia) is listed as “Inhibition of tumor growth in t(8;21) leukemia murine model (7.5 and 15 mg/kg)” and the “antitumor efficacy, 44 versus oridonin” value ([11]; 10 mg/kg) is listed as “comparable efficacy”.
